S1P3 antag = blocks the human S1P3 receptor; CHO S1P3 NFAT-BLA reporter, FRET fluorescence, antagonist mode; AID 485; inhibition, % at 4.98 µM; 0.27% of 170,000 active;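 active = inhibition above the plate cutoff, the mean inhibition of test wells on that plate plus 3 SD, cut at about 28% in these data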;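 also: cells challenged with S1P at its EC80 of 0.8 µM; blue over green emission ratio from cleaved BLA substrate after 4 h stimulation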
FXIIa inh 1536 = blocks human coagulation factor XIIa protease activity | purified FXIIa, Boc-QGR-AMC fluorogenic substrate, 2 h | AID 800 | inhibition, % at 5 µM | P00748 | 0.3% of 220,000 active; in the data active = inhibition above about 40%
hK5 inh = blocks human kallikrein 5 protease activity. recombinant hK5, fluorogenic AMC substrate cleavage. inhibition, % at 5 µM. 0.59% of 210,000 active. AID 873;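 active = inhibition of 40% or more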
DTT redox prof = compounds producing H2O2 with reducing agent – biochemical, NIH compound library profiling, artefact control for MLSCN library redox annotation, primary screen. DTT-dependent redox cycling H2O2, phenol red/HRP absorbance; 100% = 100 µM peroxide control, 0% = buffer. activation, % at 10 µM. 0.03% of 200,000 active. AID 878;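 active = activation of at least 50% relative to the plate's high and low controls in the primary single-dose screen; inactive = activation below 50%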;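 also: compound incubated with DTT at 0.8 mM final as the reducing agent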
Thrombin inh = inhibitors of human thrombin. alpha-thrombin, Boc-VPR-AMC fluorogenic substrate cleavage. inhibition, % at 5 µM. 0.26% of 220,000 active. P00734;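 active = inhibition at or above 40%; inactive = inhibition below 40%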
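Material: human alpha-thrombin enzyme / Medium: pH 7.5 Tris (50 mM) with NaCl 150 mM, Tween 20 0.05% / Compound: single-point dosing at 5 µM, 0.2% DMSO / Incubation: enzyme reaction carried out at room temperature / Detection: AMC fluorescence, 355/460 nm / Read-out basis: percent inhibition scaled between no-compound controls and no-enzyme blanks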
FXIa inh 1536 = blocks human coagulation factor XIa protease activity | purified FXIa, Boc-Glu-Ala-Arg-AMC fluorogenic substrate | AID 798 | inhibition, % at 5 µM | P03951 | 0.14% of 220,000 active;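 active = inhibition of at least 40%; inactive = inhibition below 40%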;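 also: fluorescence of freed AMC excited at 355 nm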
Hits are given with their value; . = inactive; / = not tested or not shown. An excerpt weighted towards active compounds, which were near 1.2% of everything screened.

SMILES	S1P3 antag	FXIIa inh 1536	hK5 inh	DTT redox prof	Thrombin inh	FXIa inh 1536
Cc1cc(CN(C)C(=O)c2cc(COc3ccc(F)cc3Cl)on2)n[nH]1	.	.	.	.	.	.
COc1cc(S(=O)(=O)NCc2ccccn2)c(OC)cc1Cl	/	.	.	.	.	.
N#C/C(=C\c1cccnc1)c1nc2ccccc2[nH]1	.	.	.	/	.	63
N#Cc1ccc(NC(=O)COC(=O)CCc2nc3ccccc3c(=O)[nH]2)cc1	.	.	.	/	.	.
CC(C)(C)C(=O)Nc1ccccc1C(=O)NCCCn1ccnc1	.	.	.	.	.	.
CC1Nc2ccccc2C(=O)N1NC(=O)c1ccc(Br)cc1 (stereo not drawn)	.	.	.	.	.	.
c1ccc(-c2csc3ncnc(NCCCN4CCOCC4)c23)cc1	/	.	.	.	.	.
COC(=O)c1ccccc1NC(=O)c1cc2nc(C3CC3)cc(C(F)(F)F)n2n1	/	.	.	.	.	.
Cc1occc1C(=O)N/N=C/c1ccc(Br)s1	.	.	49	.	.	.
O=Cc1ccc(OCC(=O)Nc2ccccc2C(F)(F)F)cc1	.	64	.	.	.	.
COc1ccc(CN2C(=O)c3ccccc3C2C(=O)NC2CCCCCC2)c(OC)c1 (stereo not drawn)	.	.	.	.	47	.
Cc1ccc(C)c(S(=O)(=O)ON2C(=O)c3ccccc3C2=O)c1	.	77	.	.	48	62
COCCCNC(=O)C1CCC(CNS(=O)(=O)c2ccc(Cl)cc2)CC1 (stereo not drawn)	.	.	.	.	.	.
O=C(Cn1c(CO)nc2ccccc21)Nc1cc(C(F)(F)F)ccc1N1CCOCC1	.	.	.	.	.	.
Cc1cc(C(=O)Cn2nc(C(=O)O)c3ccccc3c2=O)c(C)n1-c1cccc(C(F)(F)F)c1	.	.	.	/	.	72
CCOc1ccc(NC(=O)CCN2CCN(S(=O)(=O)c3ccc(OC)cc3)CC2)cc1	/	.	.	.	.	.
COC(=O)Cc1c(C)nc2nc[nH]n2c1=O	.	48	54	.	.	.
COc1cc(CNCC2CCCO2)ccc1OCC(N)=O (stereo not drawn)	.	.	.	.	.	.
COc1cccc(-c2csc(N3CCN(CC(=O)NNC(=O)c4ccco4)CC3)n2)c1	.	.	.	.	.	.
O=C(O)c1cc(Sc2ccc(Br)cc2)nc2ccccc12	.	.	43	.	.	.
O=C(CC(Nc1ccc(F)cc1)C(=O)O)c1ccccc1 (stereo not drawn)	.	.	52	.	.	.
COC(=O)Cn1nc(-c2ccc(C)cc2)c2ccccc2c1=O	.	.	.	.	.	.
O=c1[nH]c(=O)n(Cc2ccccc2)c2c1C(C(F)(F)F)(C(F)(F)F)N=C(c1ccco1)N2	/	.	147	.	40	.
Clc1ccc(CON/C=N/c2ncnc3sccc23)cc1	/	.	78	.	.	.
O=C(CN(Cc1ccccc1F)C(=O)Cn1nnc(-c2cccs2)n1)NCC1CCCO1 (stereo not drawn)	.	.	53	.	.	.
SMILES	S1P3 antag	FXIIa inh 1536	hK5 inh	DTT redox prof	Thrombin inh	FXIa inh 1536
Cc1c(NC(=S)/C=C2\N(C)c3ccccc3C2(C)C)c(=O)n(-c2ccccc2)n1C	/	.	67	.	.	.
COc1nc(N/N=C/c2ccccc2F)nc(N2CCCCC2)n1	/	.	.	.	.	.
Cc1ccc(-n2c(C)cc(C(=O)CSc3nncs3)c2C)cc1	.	.	.	.	56	.
O=C(COC(=O)c1cccs1)c1ccccc1	.	.	.	.	.	.
Cc1cc(C(=O)Cn2ncc(Cl)c(Cl)c2=O)c(C)n1CC(F)(F)F	.	.	71.7	.	.	.
C(=N\Nc1ncnc2nc[nH]c12)/c1cccs1	.	.	.	.	.	.
O=C1C(C=NCCCN2CCOCC2)=C(O)c2ccccc21	.	.	59	.	.	.
COC(=O)c1c(NC(=O)c2c(C)noc2C)sc2c1CCCCCC2	.	.	.	.	.	.
